The text below walks through data of PubChem BioAssay.

Assay [1] is described as follows: hit retest on RPL19A-GFP reporter strain – cell-based, S. cerevisiae, flow cytometry, cherry picks, mother/daughter gates, confirmation (AID 2270;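 active = GFP response below 50% of the DMSO control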). Conditions: 3 h, at 10 µM, stronger effect = lower value, 100 = same GFP as DMSO wells.
Assay [2] can be described thus: yeast TOR pathway reporter LAP4-GFP change – cell-based, cherry picks, flow cytometry, mother/daughter gates, confirmation (AID 2271;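 active = GFP response above 150% of the DMSO control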;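 also: ratio of sample to DMSO plate mean so 100% equals DMSO level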). To be noted: S. cerevisiae LAP4-GFP strain, 3 h, at 10 µM, stronger effect = higher value, 100 means same as DMSO control. The method, boiled down:
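Test system: GFP-fusion yeast strain. Medium: synthetic complete (SC) yeast growth medium. Timing: 3 h treatment at 30 °C with rotation. Measured by: GFP by flow cytometry. Control set: positive rapamycin (400 ng/mL), negative DMSO.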
Background: In flow cytometry, cells or beads pass a laser one at a time.

The nature of assay [3]: TOR pathway reporter MEP2-GFP, retest of hits – S. cerevisiae, flow cytometry GFP, cherry picks, confirmation (AID 2272;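 active = GFP response above 150% of the DMSO control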;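 also: ratio of well signal to plate DMSO mean so 100% equals DMSO level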). Conditions: S. cerevisiae MEP2-GFP strain, 3 h, at 10 µM, stronger effect = higher value.
Assay [4] is described as follows: yeast AGP1-GFP fluorescence change, single-dose – cell-based, flow cytometry, S. cerevisiae, cherry picks, confirmation (AID 2273).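 Also: median GFP channel fluorescence over the whole cell population gate.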 Conditions: S. cerevisiae AGP1-GFP strain, 3 h, at 10 µM.
Assay [5] can be described thus: TOR pathway CIT2 reporter hit retest – S. cerevisiae, GFP fusion, cherry picks, mother/daughter gates, confirmation (AID 2274). To be noted: S. cerevisiae CIT2-GFP strain, flow cytometry, 3 h, at 10 µM, stronger effect = higher value.
The mark [6] stands for this setting: measured here: daughter cell gate.
Where [7] appears, read: measured here: mother cell gate.
Setting [8] is: measured here: daughter cell gate response.
Where [9] appears, read: measured here: mother cell gate response.

Active and inactive are the calls of the source.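 The calls were made as follows, unless noted: active = GFP response above 150% of the DMSO level; inconclusive = fewer than 70 events counted for a yeast strain; inactive = the rest.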

`Cc1ccccc1NC(=O)c1ccccc1`: the GFP response vs DMSO in assay [1] was 96.6% (inactive); in assay [1] (setting [6]) it was 98.1%; in assay [1] (setting [7]), 96.9%; in assay [3] it was 107% (inactive). Further, the figures for the GFP response relative to DMSO in assay [2], in assay [2] (setting [8]) and in assay [2] (setting [9]) were 95.4% (inactive), 97.6% and 94%, respectively. In addition, the GFP response, % of DMSO in assay [4] is 96.4% (inactive); in assay [5] it was 98.3% (inactive); in assay [5] (setting [6]), 99.1%; in assay [5] (setting [7]), 97.3%.

Take `Cc1cc(Br)c2c(c1)/C(=C/C(=O)c1cccs1)C(=O)N2`: the GFP response vs DMSO in assay [1] was 99.6% (inactive); in assay [1] (setting [6]), 99.1%; in assay [1] (setting [7]), 99.2%; in assay [3], 105% (inactive). For the same compound, the GFP response relative to DMSO in assay [2] is 115% (inactive); in assay [2] (setting [8]), 115%; in assay [2] (setting [9]) it was 117%. The GFP response, % of DMSO in assay [4] is 107% (inactive); in assay [5], 98.4% (inactive); in assay [5] (setting [6]), 93.7%; in assay [5] (setting [7]), 95.7%.

As for `Cc1sc(NC(=O)c2ccco2)nc1-c1ccccc1`, the GFP response vs DMSO in assay [1] was 93.8% (inactive); in assay [1] (setting [6]), 92.2%; in assay [1] (setting [7]), 93.6%; in assay [3] it was 102% (inactive). Also, the results for the GFP response relative to DMSO in assay [2], in assay [2] (setting [8]) and in assay [2] (setting [9]) were 111% (inactive), 105% and 113%, respectively. Also, the GFP response, % of DMSO in assay [4] is 89.5% (inactive); in assay [5], 102% (inactive); in assay [5] (setting [6]) it was 98.1%; in assay [5] (setting [7]) it was 101%.

Consider `O=C1c2ccsc2SCCN1Cc1cccc(F)c1`, for which the GFP response vs DMSO is 96% (inactive) in assay [1], 95.7% in assay [1] (setting [6]), 96.8% in assay [1] (setting [7]) and 92.6% (inactive) in assay [3]. The GFP response relative to DMSO is 103% (inactive) in assay [2], 102% in assay [2] (setting [8]) and 104% in assay [2] (setting [9]). The GFP response, % of DMSO in assay [4] is 89.9% (inactive); in assay [5], 87.2% (inactive); in assay [5] (setting [6]), 90.2%; in assay [5] (setting [7]) it was 84.6%.

For `CCOC(=O)Cc1csc(NC(=O)CCCCCN2C(=O)c3cccc4cccc(c34)C2=O)n1`, the GFP response vs DMSO in assay [1] was 98.7% (inactive); in assay [1] (setting [6]), 99.3%; in assay [1] (setting [7]), 99.3%; in assay [3], 102% (inactive). The GFP response relative to DMSO in assay [2] is 88.4% (inactive); in assay [2] (setting [8]), 87.8%; in assay [2] (setting [9]), 89.7%. The GFP response, % of DMSO in assay [4] was 98.2% (inactive); in assay [5] it was 102% (inactive); in assay [5] (setting [6]) it was 98.3%; in assay [5] (setting [7]), 101%.

Take `O=C(CCC(F)(F)F)N1CCC(CO)(CCc2ccccc2)CC1`: the GFP response vs DMSO was 102% (inactive) in assay [1], 99.8% in assay [1] (setting [6]), 102% in assay [1] (setting [7]) and 102% (inactive) in assay [3]. Moreover, the results for the GFP response relative to DMSO in assay [2], in assay [2] (setting [8]) and in assay [2] (setting [9]) were 91.4% (inactive), 95.6% and 92.1%, respectively. The GFP response, % of DMSO in assay [4] is 101% (inactive); in assay [5], 107% (inactive); in assay [5] (setting [6]), 106%; in assay [5] (setting [7]) it was 106%.

In the case of `O=c1/c(=C/c2cccc3ccccc23)sc2ncnn12`, the GFP response vs DMSO in assay [1] was 112% (inactive); in assay [1] (setting [6]), 113%; in assay [1] (setting [7]) it was 107%; in assay [3] it was 116% (inactive). Further, the GFP response relative to DMSO is 185% (active) in assay [2], 177% in assay [2] (setting [8]) and 180% in assay [2] (setting [9]). In addition, the GFP response, % of DMSO in assay [4] was 91.2% (inactive); in assay [5], 112% (inactive); in assay [5] (setting [6]), 122%; in assay [5] (setting [7]), 100%.

For `CCC(=O)Oc1oc(-c2ccccc2)nc1C=Nc1ccc(C)cc1`, the GFP response vs DMSO in assay [1] is 103% (inactive); in assay [1] (setting [6]), 103%; in assay [1] (setting [7]), 103%; in assay [3], 126% (inactive). The GFP response relative to DMSO is 111% (inactive) in assay [2], 113% in assay [2] (setting [8]) and 113% in assay [2] (setting [9]). Further, the GFP response, % of DMSO is 102% (inactive) in assay [4], 108% (inactive) in assay [5], 110% in assay [5] (setting [6]) and 109% in assay [5] (setting [7]).

As for `O=c1[nH]c(CN2CCCCC2)nc2c1C1(CCCCC1)Cc1ccccc1-2`, the GFP response vs DMSO in assay [1] was 100% (inactive); in assay [1] (setting [6]) it was 100%; in assay [1] (setting [7]), 100%; in assay [3], 100% (inactive). Further, the results for the GFP response relative to DMSO in assay [2], in assay [2] (setting [8]) and in assay [2] (setting [9]) were 98.7% (inactive), 98.7% and 101%, respectively. Further, the GFP response, % of DMSO in assay [4] is 99.2% (inactive); in assay [5], 99.1% (inactive); in assay [5] (setting [6]) it was 96.5%; in assay [5] (setting [7]), 98.7%.

With `Cc1ccc(S(=O)(=O)N2CCCC2C(=O)Oc2ccccc2)cc1` (configuration not stated), the GFP response vs DMSO is 98.8% (inactive) in assay [1], 99.1% in assay [1] (setting [6]), 99.5% in assay [1] (setting [7]) and 100% (inactive) in assay [3]. In addition, the GFP response relative to DMSO is 99.2% (inactive) in assay [2], 99.2% in assay [2] (setting [8]) and 99.3% in assay [2] (setting [9]). Moreover, the GFP response, % of DMSO is 95.6% (inactive) in assay [4], 98.3% (inactive) in assay [5], 97.2% in assay [5] (setting [6]) and 97.3% in assay [5] (setting [7]).

Take `Cc1ccccc1N1C(=O)CC(Sc2nnc(-c3ccccc3)o2)C1=O` (configuration not stated): the GFP response vs DMSO in assay [1] was 94.6% (inactive); in assay [1] (setting [6]) it was 92.2%; in assay [1] (setting [7]) it was 93.2%; in assay [3], 103% (inactive). Besides, the GFP response relative to DMSO in assay [2] was 102% (inactive); in assay [2] (setting [8]), 101%; in assay [2] (setting [9]), 103%. Also, the GFP response, % of DMSO in assay [4] is 102% (inactive); in assay [5], 97.3% (inactive); in assay [5] (setting [6]), 97.4%; in assay [5] (setting [7]), 96.8%.

In the case of `COc1ccc(-n2c(N)c(C(=O)Nc3c(C)n(C)n(-c4ccccc4)c3=O)c3nc4ccccc4nc32)cc1`, the GFP response vs DMSO in assay [1] is 97.4% (inactive); in assay [1] (setting [6]), 94.4%; in assay [1] (setting [7]) it was 98.1%; in assay [3] it was 103% (inactive). The GFP response relative to DMSO in assay [2] is 99.5% (inactive); in assay [2] (setting [8]), 99.1%; in assay [2] (setting [9]) it was 99.4%. The GFP response, % of DMSO in assay [4] is 102% (inactive); in assay [5], 94.4% (inactive); in assay [5] (setting [6]), 93.8%; in assay [5] (setting [7]) it was 94.4%.

For the compound `Cc1ccn2c(NC3CCCCC3)c(-c3cccc(-c4cccc(Cl)c4)c3)nc2c1`, the GFP response vs DMSO is 95% (inactive) in assay [1], 92.1% in assay [1] (setting [6]), 95.8% in assay [1] (setting [7]) and 108% (inactive) in assay [3]. The GFP response relative to DMSO in assay [2] is 110% (inactive); in assay [2] (setting [8]), 102%; in assay [2] (setting [9]), 112%. The GFP response, % of DMSO was 92.5% (inactive) in assay [4], 93.5% (inactive) in assay [5], 98.3% in assay [5] (setting [6]) and 88.6% in assay [5] (setting [7]).

Regarding `CC(C)c1nnc(NC(=O)c2nc(S(=O)(=O)Cc3ccccc3F)ncc2Cl)s1`, the GFP response vs DMSO is 98.4% (inactive) in assay [1], 97.8% in assay [1] (setting [6]), 99.2% in assay [1] (setting [7]) and 110% (inactive) in assay [3]. In addition, the figures for the GFP response relative to DMSO in assay [2], in assay [2] (setting [8]) and in assay [2] (setting [9]) were 108% (inactive), 107% and 107%, respectively. For the same compound, the GFP response, % of DMSO was 101% (inactive) in assay [4], 102% (inactive) in assay [5], 102% in assay [5] (setting [6]) and 100% in assay [5] (setting [7]).

Take `Cc1ccn2c(NC3CCCCC3)c(C(C)C)nc2c1`: the GFP response vs DMSO in assay [1] was 99.4% (inactive); in assay [1] (setting [6]), 99.4%; in assay [1] (setting [7]), 99.2%; in assay [3], 100% (inactive). The GFP response relative to DMSO was 101% (inactive) in assay [2], 101% in assay [2] (setting [8]) and 100% in assay [2] (setting [9]). Also, the GFP response, % of DMSO in assay [4] is 100% (inactive); in assay [5] it was 101% (inactive); in assay [5] (setting [6]), 103%; in assay [5] (setting [7]), 101%.

Consider `Cc1ccc(C2CC(c3cccs3)=NN2S(=O)(=O)c2ccc(C)cc2)cc1` (configuration not stated), for which the GFP response vs DMSO in assay [1] was 101% (inactive); in assay [1] (setting [6]) it was 100%; in assay [1] (setting [7]) it was 102%; in assay [3], 109% (inactive). Further, the figures for the GFP response relative to DMSO in assay [2], in assay [2] (setting [8]) and in assay [2] (setting [9]) were 98.2% (inactive), 97.5% and 97.3%, respectively. Also, the GFP response, % of DMSO is 99% (inactive) in assay [4], 98.8% (inactive) in assay [5], 97.4% in assay [5] (setting [6]) and 98.1% in assay [5] (setting [7]).

As for `O=C1C(=O)N(Cc2ccccc2)C(c2cccc(O)c2)/C1=C(\O)c1ccc2c(c1)OCCO2` (configuration not stated), the GFP response vs DMSO was 100% (inactive) in assay [1], 100% in assay [1] (setting [6]), 100% in assay [1] (setting [7]) and 100% (inactive) in assay [3]. In addition, the results for the GFP response relative to DMSO in assay [2], in assay [2] (setting [8]) and in assay [2] (setting [9]) were 95% (inactive), 95.6% and 98.3%, respectively. Also, the GFP response, % of DMSO was 95.2% (inactive) in assay [4], 108% (inactive) in assay [5], 106% in assay [5] (setting [6]) and 109% in assay [5] (setting [7]).
